Inconclusive results are not listed. Activity calls are given as the source filed them.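 Rule for the calls, unless noted: active = viability at or below 27.92% in each of two runs, the all-compound median minus 4 SD; inconclusive = no clear call, values can overlap the other calls; inactive = the rest.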
How the values were obtained:
[1] = S. cerevisiae growth inhibition in permissive medium (OD615), pilot counter-assay for S. cerevisiae lifespan shortening project, permissive growth control (AID 705;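 active = growth inhibition above 25% in both replicates, a cutoff set 3 SD above the mean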); settings: OD615, 24 h, at 10 µM, active compounds read high
Procedure, shortened: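 assay system = Saccharomyces cerevisiae strain carrying genetically modified DeaD replicative-lifespan system | technique = absorbance (optical density) at 615 nm | buffer or medium = permissive raffinose/galactose medium | timing = cells pre-grown 4 h, then 24 h compound exposure, 30 °C humidified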

[2] = S. cerevisiae growth inhibition in restrictive medium, OD615, pilot screen, restrictive growth control, yeast lifespan reduction project (AID 706;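 active = growth inhibition above a set limit, 3 SD over mean compound inhibition, in both replicates, cut at about 43% in these data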;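 note: modified DeaD lifespan yeast strain shifted to restrictive glucose medium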); settings: OD615, 48 h, at 10 µM, active compounds read high
Procedure, shortened: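 System: modified S. cerevisiae. Buffer or medium: CSMM-D glucose medium. Incubation: 4 h pre-growth plus 48 h compound exposure, 30 °C. Detection: absorbance (optical density) measured at 615 nm.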

[3] = doxorubicin toxicity protection in MRP-1 cells – H69AR cells, CellTiter-Glo, duplicate, MRP-1 activator project, pilot screen (AID 807;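 active = viability increase at or above a cutoff of the median across tested compounds plus 3 SD, cut at about 8.5% in these data, passing the limit was not always enough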;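 note: compound pretreatment 18-22 h then 72 h combined with doxorubicin; 0% = doxorubicin alone and 100% = vehicle without doxorubicin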); settings: H69AR viability with doxorubicin, CellTiter-Glo luminescence; at 10 µM; active compounds read high
[4] = viability of HCT116 without oncogenic beta-catenin – human colon tumor cells, pilot screen (AID 823;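 active = cell viability at or below a set limit in both duplicate runs, the limit being the all-compound median minus 4 SD, cut at about 23% in these data, passing the limit was not always enough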;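 note: 0% = wells killed by 20 µM Hyamine and 100% = untreated DMSO cell wells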); settings: HCT116 beta-catenin knockout viability, CellTiter-Glo, 60 h; at 10 µM; active compounds read low
[5] = viability of PTEN-null HCT116 cells – cell-based, HCT116 clonal line, CellTiter-Glo, pilot screen (AID 824); settings: HCT116 PTEN-deleted viability, 60 h, at 10 µM, active compounds read low;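 note: 0% = 20 µM Hyamine control and 100% = vehicle cell control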
[6] = RAM pathway blockade in budding yeast – dse1pr::URA3 reporter, 5-FOA selection, pilot screen (AID 869;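 active = inhibition over a set limit, the all-compound mean plus 3 SD, in both replicate runs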;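 note: 0% = DMSO wells with no growth and 100% = 10 µM 1-NA-PP1 with full growth; RAM network block rescues cells from 5-FOA so hits raise OD615 growth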); settings: S. cerevisiae dse1pr::URA3 5-FOA growth, OD615, 2 d; at 10 µM; active compounds read high; strain carries analog-sensitive mutant Cbk1 kinase
[7] = RAM signaling pathway blockade in yeast – S. cerevisiae, Pdr1DBD-CYC8 efflux-inhibited sensitized strain, primary screen (AID 1298;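 active = RAM network inhibition above 8.4% in each of two replicates, 3 SD over the compound average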;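 note: 0% = DMSO untreated cells without growth and 100% = 10 µM 1-NA-PP1 full growth; higher means more yeast growth rescued from 5-FOA killing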); settings: S. cerevisiae cbk1-as DSE1-URA3 strain, 5-FOA growth OD615, 2 d; at 50 µM; active compounds read high

Cn1c2c(c(=O)n(C)c1=O)CN(Cc1ccco1)CN2
inactive: growth inhibition [1] -2% | growth inhibition [2] 5.18% | viability increase [3] -2.84% | viability [4] 95.2% | viability [5] 97.7% | inhibition [6] -0.115% | RAM network inhibition [7] -0.06%

Cc1cccc(NC(=O)C2CCCN2S(=O)(=O)c2cccc3cccnc23)c1 (configuration not stated)
inactive: growth inhibition [1] -13% | growth inhibition [2] -6.59% | viability increase [3] -3.17% | viability [4] 85.3% | viability [5] 84% | inhibition [6] 0.065% | RAM network inhibition [7] 1.73%

CCCC(=O)Nc1nc2ccc(S(=O)(=O)N3CCCCC3)cc2s1
inactive: growth inhibition [1] -20.7% | growth inhibition [2] -19.5% | viability increase [3] -6.94% | viability [4] 32.5% | viability [5] 37.3% | inhibition [6] 1.27% | RAM network inhibition [7] 1.93%

O=C(Cn1cnc2c(cnn2-c2ccccc2)c1=O)N1CCOCC1
inactive: growth inhibition [1] -4% | growth inhibition [2] -3.03% | viability increase [3] -0.44% | viability [4] 101% | viability [5] 102% | inhibition [6] 0.17% | RAM network inhibition [7] 1.17%

Nc1ccc2nc3n(c(=O)c2c1)CCC3
inactive: growth inhibition [1] -2.62% | growth inhibition [2] 4.83% | viability increase [3] 1.87% | viability [4] 104% | viability [5] 108% | inhibition [6] 1.44% | RAM network inhibition [7] 3.92%

CCN1CCN(CC(=O)Nc2ccc3c(c2)OCCO3)C(=O)C1=O
inactive: growth inhibition [1] 2.63% | growth inhibition [2] 10.1% | viability increase [3] 1.13% | viability [4] 105% | viability [5] 103% | inhibition [6] 0.675% | RAM network inhibition [7] 2.49%

COc1ccc(CNC(=O)c2cc3c(C)nc4ccccc4c3o2)c(OC)c1
inactive: growth inhibition [1] -10.6% | growth inhibition [2] -12.2% | viability increase [3] -0.17% | viability [4] 74% | viability [5] 75.2% | inhibition [6] 1.66% | RAM network inhibition [7] 6.46%

O=C(NCCN1C(=O)C2C3C=CC(C3)C2C1=O)Nc1ccccc1O (configuration not stated)
inactive: growth inhibition [1] -6.45% | growth inhibition [2] -1.21% | viability increase [3] -1.45% | viability [4] 106% | viability [5] 106% | inhibition [6] 1.5% | RAM network inhibition [7] 4.02%

CCN1CCN(CCNC(=O)c2ccc(CS(=O)(=O)c3c(Cl)cccc3Cl)o2)CC1
inactive: growth inhibition [1] 5.83% | growth inhibition [2] 6.53% | viability increase [3] -1.94% | viability [4] 110% | viability [5] 103% | inhibition [6] 2.98% | RAM network inhibition [7] 1.59%

CC(=O)N(c1ccc(C)cc1)C1C=CS(=O)(=O)C1 (configuration not stated)
inactive: growth inhibition [1] -8.96% | growth inhibition [2] 7.8% | viability increase [3] -0.41% | viability [4] 101% | viability [5] 105% | inhibition [6] 0.6% | RAM network inhibition [7] 7.21%

C=CCn1c(CCCNC(=O)CCC)nc2ccccc21
inactive: growth inhibition [1] 2% | growth inhibition [2] 0.97% | viability increase [3] -0.01% | viability [4] 99.4% | viability [5] 103% | inhibition [6] -0.095% | RAM network inhibition [7] 4.24%

O=C(NCCN1C(=O)C2C3C=CC(C3)C2C1=O)Nc1cccnc1 (configuration not stated)
inactive: growth inhibition [1] -0.65% | growth inhibition [2] -7.67% | viability increase [3] -1.57% | viability [4] 96.7% | viability [5] 99.7% | inhibition [6] 0.445% | RAM network inhibition [7] 1.17%

CCOc1ccc2nc(N3CCC(C(=O)Nc4nnc(CC)s4)CC3)sc2c1
inactive: growth inhibition [1] -13.1% | growth inhibition [2] -21.7% | viability increase [3] -0.45% | viability [4] 95.8% | viability [5] 95.1% | inhibition [6] 2.67% | RAM network inhibition [7] 6.98%

OC(C#CCN1CCOCC1)c1cccs1 (configuration not stated)
inactive: growth inhibition [1] -5.03% | growth inhibition [2] 2.95% | viability increase [3] -0.71% | viability [4] 102% | viability [5] 98.4% | inhibition [6] 2.15% | RAM network inhibition [7] 4.66%

O=C(O)[C@H](Cc1ccccc1)N1Cc2ccccc2C1=O
inactive: growth inhibition [1] -4.39% | growth inhibition [2] -15% | viability increase [3] -2.35% | viability [4] 95.3% | viability [5] 97.4% | inhibition [6] 1.4% | RAM network inhibition [7] 1.15%

N=c1c2c3c(sc2nc2n1CCCCC2)CCCCC3
inactive: growth inhibition [1] -5.75% | growth inhibition [2] -13.7% | viability increase [3] -5.46% | viability [4] 67.7% | viability [5] 71.7% | inhibition [6] 0.715% | RAM network inhibition [7] 5.69%

N#CC1=C(N)Oc2n[nH]c(-c3ccccc3)c2C1c1cccc(OC(=O)N2CCOCC2)c1 (configuration not stated)
inactive: growth inhibition [1] -12.4% | growth inhibition [2] 2.86% | viability increase [3] -2.68% | viability [4] 97.6% | viability [5] 104% | inhibition [6] 2.34% | RAM network inhibition [7] 5.62%

Brc1cccc(-c2nc(-c3ccncc3)no2)c1
inactive: growth inhibition [1] -7.69% | growth inhibition [2] 7.9% | viability increase [3] -3.4% | viability [4] 90.4% | viability [5] 80% | inhibition [6] -0.445% | RAM network inhibition [7] 3.3%

O=C(CSc1nc2c(c(=O)n1-c1ccc(Cl)cc1)SCC2)N1CCOCC1
inactive: growth inhibition [1] -10.3% | growth inhibition [2] -2.5% | viability increase [3] -2.79% | viability [4] 97.6% | viability [5] 101% | inhibition [6] -0.06% | RAM network inhibition [7] -0.16%

COc1ccc(S(=O)(=O)N2CCC(C(=O)Nc3cccc(Cl)c3)CC2)cc1OC
inactive: growth inhibition [1] -2.42% | growth inhibition [2] -2.81% | viability increase [3] -3.54% | viability [4] 75.9% | viability [5] 78% | inhibition [6] 0.63% | RAM network inhibition [7] 1.52%

Cc1cccc(OCc2nnc(SCC(=O)Nc3ccc(C)c(C)c3)o2)c1
inactive: growth inhibition [1] -5.54% | growth inhibition [2] 1.43% | viability increase [3] -2.67% | viability [4] 102% | viability [5] 94.2% | inhibition [6] 4.2% | RAM network inhibition [7] 1.73%

CCOc1ccc(C(=O)Nc2c3c(nn2-c2ccc(C)cc2)CS(=O)C3)cc1OCC (configuration not stated)
inactive: growth inhibition [1] 2.17% | growth inhibition [2] -3.32% | viability increase [3] -1.84% | viability [4] 97.6% | viability [5] 104% | inhibition [6] 2.23% | RAM network inhibition [7] 8.77%

CCCc1ccc(Oc2c(-c3ccc(O)c(C)c3O)n[nH]c2C)cc1
active: growth inhibition [1] 93.6% | growth inhibition [2] 87.5%
inactive: viability increase [3] -2.16% | viability [4] 72.3% | viability [5] 74.3% | inhibition [6] -2.1% | RAM network inhibition [7] -1.26%

COCCNC(=O)Cn1cnc2c1c(=O)n(C)c(=O)n2C
inactive: growth inhibition [1] -16.3% | growth inhibition [2] -12.6% | viability increase [3] -0.95% | viability [4] 97.6% | viability [5] 98.3% | inhibition [6] 1.23% | RAM network inhibition [7] 3.4%

Cc1nn(C)c(C)c1S(=O)(=O)N(CC(=O)Nc1ccccn1)c1ccc(C(C)C)cc1
inactive: growth inhibition [1] -2.97% | growth inhibition [2] -15.5% | viability increase [3] -1.21% | viability [4] 80.1% | viability [5] 82.2% | inhibition [6] 2% | RAM network inhibition [7] -0.48%

COC(=O)C1=C(C)N(C)C(C)=C(C(=O)OC)C1c1ccsc1
inactive: growth inhibition [1] -6.88% | growth inhibition [2] -6.81% | viability increase [3] -2.96% | viability [4] 91.4% | viability [5] 87.8% | inhibition [6] 1.99% | RAM network inhibition [7] 2.51%

CCCC(=O)NCCCc1nc2ccccc2n1C
inactive: growth inhibition [1] -3.69% | growth inhibition [2] -0.54% | viability increase [3] -1.21% | viability [4] 97.1% | viability [5] 105% | inhibition [6] -0.03% | RAM network inhibition [7] 2.78%

Cc1nc2sc(C(c3ccco3)N3CCN(c4ccccc4)CC3)c(O)n2n1 (configuration not stated)
inactive: growth inhibition [1] -2.19% | growth inhibition [2] -0.705% | viability increase [3] 3.13% | viability [4] 97.3% | viability [5] 101% | inhibition [6] 1.73% | RAM network inhibition [7] 3%

O=C1c2ccccc2C(=O)N1CSc1ncccn1
inactive: growth inhibition [1] 0.27% | growth inhibition [2] -7.91% | viability increase [3] -3.86% | viability [4] 87.4% | viability [5] 89.7% | inhibition [6] 1.09% | RAM network inhibition [7] 2.25%

O=C1C2=C(SCCS2)C(=O)N1CCCO
inactive: growth inhibition [1] -1.38% | growth inhibition [2] -3.45% | viability increase [3] 0.11% | viability [4] 98.9% | viability [5] 97.9% | inhibition [6] -0.095% | RAM network inhibition [7] 3.67%

Cc1ccc2oc(=O)c3cnn(CC(=O)NC4CCN(Cc5ccccc5)CC4)c3c2c1
inactive: growth inhibition [1] -4.11% | growth inhibition [2] 0.24% | viability increase [3] -3.78% | viability [4] 88.3% | viability [5] 92% | inhibition [6] 1.77% | RAM network inhibition [7] 0.57%

Cc1cccc(Cn2c(N(C)Cc3ccccc3)nc3c2c(=O)[nH]c(=O)n3C)c1
inactive: growth inhibition [1] -0.355% | growth inhibition [2] -7.32% | viability increase [3] -2.61% | viability [4] 75.6% | viability [5] 64.8% | inhibition [6] 2.08% | RAM network inhibition [7] 2.26%

COc1ccc(-c2noc(CN3CCN(c4ccccc4)CC3)n2)cc1
inactive: growth inhibition [1] -12.7% | growth inhibition [2] -10.2% | viability increase [3] -1.14% | viability [4] 93.6% | viability [5] 88.4% | inhibition [6] 1% | RAM network inhibition [7] 5.43%

CCC(C)C1C(C#N)=C(N)Oc2n[nH]c(-c3ccccc3)c21 (configuration not stated)
inactive: growth inhibition [1] -4.81% | growth inhibition [2] -3.89% | viability increase [3] -2.23% | viability [4] 97.3% | viability [5] 94.3% | inhibition [6] 1.06% | RAM network inhibition [7] 5.9%

CCOc1ccccc1CNC(=O)c1cc2occc2n1C
inactive: growth inhibition [1] 1.53% | growth inhibition [2] 5.16% | viability increase [3] 1.21% | viability [4] 95.2% | viability [5] 87.4% | inhibition [6] 1.74% | RAM network inhibition [7] 3.98%

Cn1c(Cn2c(=O)sc3ccccc32)nnc1SCC(=O)NCc1ccc2c(c1)OCO2
inactive: growth inhibition [1] -5.55% | growth inhibition [2] -2.44% | viability increase [3] 0.11% | viability [4] 103% | viability [5] 101% | inhibition [6] 1.07% | RAM network inhibition [7] 4.41%

— PubChem BioAssay
